The source made the active and inactive calls. The rule behind the calls is not given here.
Columns and labels:
Type in all cases: functional
Trypanosoma cruzi = assay: Antitrypanosomal activity against trypomastigote stage of Trypanosoma cruzi Dm28c at 10 umol/L after 24 hrs by MTT assay
Outline: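 Parasites at 10⁷ per mL exposed to compound in DMSO ([…] final as printed, DMSO below 0.1% v/v) for 24 h at 37 °C. Nifurtimox served as positive control. Colorimetric read-out of viable parasites by absorbance at 570 nm.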

[1] = Antioxidant activity against APPH radical assessed as trolox equivalent incubated for 15 mins prior to APPH addition measured every 1 min by 120 mins by fluorescein-based ORAC method
Outline: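 Peroxyl-radical scavenging by ORAC-FL. Fluorescein (40 nM final) and compound in methanol (0.3–2 M range, as printed) in 75 mM sodium phosphate buffer pH 7.4. Preincubated 15 min at 37 °C, then AAPH (18 mM final) added. Fluorescence read at ex 485/em 528 nm every 1 min for 120 min. Area under the decay curve calculated, expressed relative to trolox. Means SD.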

[2] = Antioxidant activity assessed as inhibition of hydroxyl radical production at 1 mM after 5 mins by ESR spectrophotometry
Outline: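 Hydroxyl radical generated in N,N-dimethylformamide with NaOH (3 mM final), DMPO spin trap (30 mM final) and 30% hydrogen peroxide. Compounds at 1 mM final. EPR spectrum recorded after 5 min of reaction, with % scavenging derived from it.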

Row | Structure (SMILES) | Activity (Trypanosoma cruzi) | Activity [1] [equiv] | inhibition [2] [%]
1 | O=c1oc2ccccc2c(O)c1-c1cccc(O)c1 | 3.9% | 4.9 | 40.2
2 | CC1CS(=O)(=O)CCN1/N=C/c1ccc([N+](=O)[O-])o1 (centres undefined) [NIFURTIMOX] | 52.5% | – | –
3 | O=c1oc2ccccc2c(O)c1-c1ccc(Cl)cc1 | 30.7% | 3.9 | 31.3
4 | O=c1oc2ccc(Cl)cc2c(O)c1-c1cccc(O)c1 | inactive | 7.7 | 100
5 | Oc1cc(O)c2c(c1)OC(c1ccc(O)c(O)c1)C(O)C2 (centres undefined) | – | 6.76 | –
6 | COc1ccc(-c2c(O)c3ccccc3oc2=O)cc1 | 1.6% | 5.7 | 46.3
7 | Cc1ccc(-c2c(O)c3ccccc3oc2=O)cc1 | 16.7% | 6.5 | 34.6
8 | O=c1cc(O)c2ccccc2o1 | inactive | 4.2 | 61.9
9 | O=c1c(O)c(-c2ccc(O)c(O)c2)oc2cc(O)cc(O)c12 | – | 7.28 | –
10 | O=c1oc2ccccc2c(O)c1-c1ccccc1 | 21.1% | 4.4 | 45.1
